{"source": "ChEMBL document CHEMBL2157971", "about": "“Antitumor agents 294. Novel E-ring-modified camptothecin-4β-anilino-4'-O-demethyl-epipodophyllotoxin conjugates as DNA topoisomerase I inhibitors and cytotoxic agents” (Bioorg Med Chem, 2012)", "key": {"KB [1]": {"tested_on": "KB", "experiment": "Antiproliferative activity against human KB cells after 72 hrs by […] blue dye assay", "format": "functional, cell-based", "procedure,_shortened": "(§1)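 KB, etoposide-resistant KB/7D (kept in 7 µM etoposide), CPT-resistant KB CPT 100 (kept in 100 nM CPT) and revertant KB CPT 100rev cells, all grown in RPMI 1640 with 10% FBS. Log-phase cells seeded at 5000 cells/mL and exposed to a range of drug concentrations for 72 h. Growth read by […] blue dye assay; IC50 = 50% growth inhibition. Resistance ratio = KBCPT100 IC50 over KB IC50.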"}, "[2]": {"experiment": "Antiproliferative activity against human camptothecin-resistant KBCPT100 cells after 72 hrs by […] blue dye assay", "format": "functional, cell-based", "details": "KBCPT100, 72 h", "procedure,_shortened": "as §1"}, "[3]": {"experiment": "Antiproliferative activity against human partially revertant camptothecin-resistant KBCPT100 cells after 72 hrs by […] blue dye assay", "format": "functional, cell-based", "details": "KBCPT100, 72 h", "procedure,_shortened": "as §1"}, "[4]": {"experiment": "Antiproliferative activity against human VP16-resistant KB-7d cells overexpressing MRP after 72 hrs by […] blue dye assay", "format": "functional, cell-based", "details": "KB7D", "procedure,_shortened": "as §1"}, "[5]": {"experiment": "Resistance ratio of IC50 for human camptothecin-resistant KBCPT100 cells to IC50 for human KB cells", "format": "functional", "procedure,_shortened": "as §1"}, "[6]": {"target": "T1, DNA topoisomerase 1 (Homo sapiens) (UniProt P11387)", "T1 sequence (whole entry)": "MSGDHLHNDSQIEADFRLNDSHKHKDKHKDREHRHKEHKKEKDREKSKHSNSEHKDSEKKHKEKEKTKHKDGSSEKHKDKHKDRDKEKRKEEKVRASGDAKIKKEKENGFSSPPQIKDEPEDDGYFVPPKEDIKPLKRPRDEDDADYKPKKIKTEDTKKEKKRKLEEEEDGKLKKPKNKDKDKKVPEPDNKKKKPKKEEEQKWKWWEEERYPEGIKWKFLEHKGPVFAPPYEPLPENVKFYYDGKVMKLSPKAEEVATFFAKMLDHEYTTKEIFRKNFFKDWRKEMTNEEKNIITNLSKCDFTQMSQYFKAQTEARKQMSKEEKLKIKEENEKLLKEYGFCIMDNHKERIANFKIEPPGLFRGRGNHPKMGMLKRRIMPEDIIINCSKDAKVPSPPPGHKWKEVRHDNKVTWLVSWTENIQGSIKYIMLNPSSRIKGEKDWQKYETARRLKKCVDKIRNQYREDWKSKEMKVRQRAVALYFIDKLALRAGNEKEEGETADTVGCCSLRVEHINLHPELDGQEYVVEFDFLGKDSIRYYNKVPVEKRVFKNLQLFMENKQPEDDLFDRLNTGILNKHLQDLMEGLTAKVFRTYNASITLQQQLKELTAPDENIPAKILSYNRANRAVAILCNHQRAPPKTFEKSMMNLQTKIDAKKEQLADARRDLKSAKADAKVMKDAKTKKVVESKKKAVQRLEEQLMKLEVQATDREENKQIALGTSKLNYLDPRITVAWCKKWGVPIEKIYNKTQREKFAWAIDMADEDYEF", "experiment": "Inhibition of DNA topoisomerase 1 in human KB cells using [C14]thymidine assessed as protein-linked DNA breaks formation at 22.5 uM after 30 mins by […]", "format": "cell-based", "procedure,_shortened": "(§2)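 KB cells labeled with [14C]thymidine for 24 h, then treated with compound (2.5 or 22.5 µM) at 37 °C. Protein-linked DNA breaks quantified by potassium-SDS co-precipitation.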"}, "[7]": {"target": "T1, DNA topoisomerase 1 (Homo sapiens)", "experiment": "Inhibition of recombinant DNA topoismerase1-mediated cleavage activity at 25 uM after 15 mins by […]", "procedure,_shortened": "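32P-labeled ON5/ON4 oligoduplex (50 fmol) incubated with purified recombinant topoisomerase I (220 fmol) ± compound (25 µM) at 37 °C for 15 min. Stopped with SDS (0.5% final), then proteinase K digestion (1 mg/mL final). Cleavage products resolved on 20% denaturing urea/polyacrylamide gel.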"}, "[8]": {"target": "T1, DNA topoisomerase 1 (Homo sapiens)", "experiment": "Inhibition of recombinant DNA topoisomerase1-mediated topo1-linked DNA relegation activity at 25 uM after 30 mins by […]", "procedure,_shortened": "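Suicide topo I cleavage complex pre-formed on radiolabeled oligoduplex. Religation started by adding 5 pmol of 13-mer ON6 with compound present, at 37 °C. 25-mer religation product resolved on 20% urea/polyacrylamide gel and quantified by phosphorimager.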"}, "[9]": {"experiment": "Inhibition of DNA topoisomerase 2-mediated [alpha32P]dCTP-labelled pBR322 cleavage up to 25 uM after 30 mins by agarose gel electrophoresis"}, "[10]": {"experiment": "Inhibition of DNA topoisomerase 2-mediated relegation activity at 250 uM after 30 mins by agarose gel electrophoresis"}, "KB [11]": {"tested_on": "KB", "experiment": "Ratio of VP16 IC50 to compound IC50 for human KB cells", "format": "functional"}, "[12]": {"target": "T1, DNA topoisomerase 1 (Homo sapiens)", "experiment": "Inhibition of DNA topoisomerase 1 in human KB cells using [C14]thymidine assessed as protein-linked DNA breaks formation at 2.5 uM after 30 mins by […]", "format": "cell-based", "procedure,_shortened": "as §2"}}, "note": "The source made the active and inactive calls. No cut-off for these calls is given here."}
{"smiles": "CC[C@@](O)(C(=O)NC(C)C)c1cc2n(c(=O)c1CO)Cc1c-2nc2ccccc2c1/C=N\\c1ccccc1N[C@@H]1c2cc3c(cc2[C@@H](c2cc(OC)c(O)c(OC)c2)[C@H]2C(=O)OC[C@@H]21)OCO3", "values": [{"measurement": "IC50", "setting": "KB [1]", "result": 60, "unit": "nM"}, {"measurement": "IC50", "setting": "[2]", "result": 206, "unit": "nM"}, {"measurement": "IC50", "setting": "[3]", "result": 141, "unit": "nM"}, {"measurement": "IC50", "setting": "[4]", "result": 61, "unit": "nM"}, {"measurement": "Ratio IC50", "setting": "[5]", "result": 2.8}, {"measurement": "fold change (FC)", "setting": "[6]", "result": 7}, {"measurement": "inhibition", "setting": "[7]", "result": "inactive"}, {"measurement": "inhibition", "setting": "[8]", "result": "Active"}, {"measurement": "inhibition", "setting": "[9]", "result": "inactive"}, {"measurement": "inhibition", "setting": "[10]", "result": "Active"}, {"measurement": "Ratio IC50", "setting": "KB [11]", "result": 8}]}
{"smiles": "CC[C@@]1(O)C(=O)OCc2c1cc1n(c2=O)Cc2c-1nc1ccccc1c2/C=N\\c1ccccc1N[C@@H]1c2cc3c(cc2[C@@H](c2cc(OC)c(O)c(OC)c2)[C@H]2C(=O)OC[C@@H]21)OCO3", "values": [{"measurement": "IC50", "setting": "KB [1]", "result": 37, "unit": "nM"}, {"measurement": "IC50", "setting": "[2]", "result": 112, "unit": "nM"}, {"measurement": "IC50", "setting": "[3]", "result": 70, "unit": "nM"}, {"measurement": "IC50", "setting": "[4]", "result": 70, "unit": "nM"}, {"measurement": "Ratio IC50", "setting": "[5]", "result": 2.8}, {"measurement": "inhibition", "setting": "[12]", "result": "Active"}, {"measurement": "inhibition", "setting": "[7]", "result": "inactive"}, {"measurement": "inhibition", "setting": "[8]", "result": "Active"}, {"measurement": "inhibition", "setting": "[9]", "result": "inactive"}, {"measurement": "inhibition", "setting": "[10]", "result": "Active"}]}
{"smiles": "CC[C@@]1(O)C(=O)OCc2c1cc1n(c2=O)Cc2c-1nc1ccccc1c2/C=N\\c1ccc(N[C@@H]2c3cc4c(cc3[C@@H](c3cc(OC)c(O)c(OC)c3)[C@H]3C(=O)OC[C@@H]32)OCO4)cc1", "values": [{"measurement": "IC50", "setting": "KB [1]", "result": 24.5, "unit": "nM"}, {"measurement": "IC50", "setting": "[2]", "result": 95, "unit": "nM"}, {"measurement": "IC50", "setting": "[3]", "result": 44, "unit": "nM"}, {"measurement": "IC50", "setting": "[4]", "result": 37.5, "unit": "nM"}, {"measurement": "Ratio IC50", "setting": "[5]", "result": 2.8}, {"measurement": "inhibition", "setting": "[12]", "result": "Active"}, {"measurement": "inhibition", "setting": "[7]", "result": "inactive"}, {"measurement": "inhibition", "setting": "[8]", "result": "Active"}, {"measurement": "inhibition", "setting": "[9]", "result": "inactive"}, {"measurement": "inhibition", "setting": "[10]", "result": "Active"}]}
{"smiles": "CC[C@@](O)(C(=O)NC(C)C)c1cc2n(c(=O)c1CO)Cc1c-2nc2ccccc2c1/C=N\\c1ccc(N[C@@H]2c3cc4c(cc3[C@@H](c3cc(OC)c(O)c(OC)c3)[C@H]3C(=O)OC[C@@H]32)OCO4)cc1", "values": [{"measurement": "IC50", "setting": "KB [1]", "result": 42.5, "unit": "nM"}, {"measurement": "IC50", "setting": "[2]", "result": 120, "unit": "nM"}, {"measurement": "IC50", "setting": "[3]", "result": 57, "unit": "nM"}, {"measurement": "IC50", "setting": "[4]", "result": 50, "unit": "nM"}, {"measurement": "Ratio IC50", "setting": "[5]", "result": 2.8}, {"measurement": "inhibition", "setting": "[12]", "result": "Active"}, {"measurement": "inhibition", "setting": "[7]", "result": "inactive"}, {"measurement": "inhibition", "setting": "[8]", "result": "Active"}, {"measurement": "inhibition", "setting": "[9]", "result": "inactive"}, {"measurement": "inhibition", "setting": "[10]", "result": "Active"}, {"measurement": "Ratio IC50", "setting": "KB [11]", "result": 10}]}
{"smiles": "CC[C@@]1(O)C(=O)OCc2c1cc1n(c2=O)Cc2cc3ccccc3nc2-1", "note": "[CAMPTOTHECIN]", "values": [{"measurement": "IC50", "setting": "KB [1]", "result": 8.8, "unit": "nM"}, {"measurement": "IC50", "setting": "[2]", "result": 423, "unit": "nM"}, {"measurement": "IC50", "setting": "[3]", "result": 24, "unit": "nM"}, {"measurement": "IC50", "setting": "[4]", "result": 6.8, "unit": "nM"}, {"measurement": "Ratio IC50", "setting": "[5]", "result": 48}]}
{"smiles": "COc1cc([C@@H]2c3cc4c(cc3[C@@H](O[C@@H]3O[C@@H]5CO[C@@H](C)O[C@H]5[C@H](O)[C@H]3O)[C@H]3COC(=O)[C@H]23)OCO4)cc(OC)c1O", "note": "[ETOPOSIDE]", "values": [{"measurement": "IC50", "setting": "KB [1]", "result": 475, "unit": "nM"}, {"measurement": "IC50", "setting": "[2]", "result": 336, "unit": "nM"}, {"measurement": "IC50", "setting": "[3]", "result": 374, "unit": "nM"}, {"measurement": "IC50", "setting": "[4]", "result": 55000, "unit": "nM"}]}
